According to the EternaBench riboswitch data:

How the values were obtained:
MS2 coat protein [1] = assay: apparent Kd, MS2 coat protein; higher = weaker binding; RNA-MaP array; tryptophan 2.4 mM where present
Summary of the method: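 Two titrations, one without ligand and one with constant ligand, were run with SNAP-549-labelled MS2 coat protein from 0.7 or 1.5 nM, doubling to 3 µM. The targets were designs transcribed by stalled E. coli RNA polymerase on Illumina sequencing-chip clusters, in 100 mM Tris-HCl pH 7.5, 80 mM KCl, 4 mM MgCl2, BSA, DTT, yeast tRNA and Tween-20. The apparent Kd is the median of filtered per-cluster binding-curve fits, with green signal normalised to red-channel RNA signal and control-cluster median Fmax.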

MS2 coat protein [2] = assay: apparent Kd, MS2 coat protein; higher = weaker binding; RNA-MaP array
Summary of the method: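 On an Illumina sequencing chip, sequenced DNA templates served for transcription of the designed RNAs, which were then bound at room temperature by fluorescently labeled MS2 coat protein at 1.5 nM to 3 μM, with or without input ligand. Apparent Kd is the median of the fits to each cluster's binding curve. Only designs measured on at least 10 clusters were kept.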

[3] = designed as: OFF switch for tryptophan, no ligand
[4] = ligand present: tryptophan, designed as: OFF switch for tryptophan
[5] = designed as: ON switch for tryptophan, no ligand
[6] = ligand present: tryptophan, designed as: ON switch for tryptophan
[7] = designed as: ON switch for flavin mononucleotide, no ligand
[8] = ligand present: flavin mononucleotide, designed as: ON switch for flavin mononucleotide
[9] = designed as: OFF switch for flavin mononucleotide, no ligand
[10] = ligand present: flavin mononucleotide, designed as: OFF switch for flavin mononucleotide
[11] = designed as: OFF switch for theophylline, no ligand
[12] = ligand present: theophylline, designed as: OFF switch for theophylline
[13] = designed as: ON switch for theophylline, no ligand
[14] = ligand present: theophylline, designed as: ON switch for theophylline

## CCUAUGCAGUCGGCCGCCACUGAUAAAAUUAUUUUUACCUCAGAAACAUGAGGAUCACCCAUGUACAGGACCGGGACUGUAUAGG
MS2 coat protein [1]; [3]
  apparent Kd: 18.1 nM
MS2 coat protein [1]; [4]
  apparent Kd: 38.5 nM

## CCGUUCUCUGCGGCCGCCACUCAAGGAGCUACAUAGCUCCUAGACAUGAGGAUCACCCAUGUCGCGAGGACCGGGUAGAUUCUCC
MS2 coat protein [1]; [5]
  apparent Kd: 49.5 nM
MS2 coat protein [1]; [6]
  apparent Kd: 33.2 nM

## GUAGCGACGACGGCCGCCACUCACACGAGAGGGUAGACCAACCUUCACAUGAGGAUCACCCAUGUGAGGACCGGGUUGUCGGUAC
MS2 coat protein [1]; [3]
  apparent Kd: 24 nM
MS2 coat protein [1]; [4]
  apparent Kd: 171 nM

## GGGUACAUCACGGCCGCCACUCAUGUAAAUACAUGAGGAUCACCCAUGUCGAUGGAGACAUCGGAGAGGACCGGGUGAUGUACCG
MS2 coat protein [1]; [5]
  apparent Kd: 338 nM
MS2 coat protein [1]; [6]
  apparent Kd: 272 nM

## AAUAACAUGAGGAUCACCCAUGUAAGUAAACGAGGACCGGUACGGCCGCCACUCGAAUAAAUAAAGUACCGGUAAGAUCCAGGGA
MS2 coat protein [1]; [5]
  apparent Kd: 14.8 nM
MS2 coat protein [1]; [6]
  apparent Kd: 16.8 nM

## CGAGUAAGAACAAUCGAAUAACGGUUUUCGCGAGGACCGGUACGGCCGCCACUCGUGUGAAAUAACACAUGAGGAUCACCCAUGU
MS2 coat protein [1]; [5]
  apparent Kd: 23.1 nM
MS2 coat protein [1]; [6]
  apparent Kd: 20 nM

## AUUACAUGAGCAUCAGCACAUGAGGAUCACCGAGGACCGGUACGGCCGCCACUCGACACAUGAGGAUCACCCAUGUGUUGUUGUU
MS2 coat protein [1]; [3]
  apparent Kd: 286 nM
MS2 coat protein [1]; [4]
  apparent Kd: 244 nM

## GCAUCCUAGUCGGCCGCCACUGCAUGUAGUUUUGCUACAUGGAAACAUGAGGAUCACCCAUGUAGCAGGACCGGGACUAGGAUGC
MS2 coat protein [1]; [5]
  apparent Kd: 27.5 nM
MS2 coat protein [1]; [6]
  apparent Kd: 11.5 nM

## AGCAUCUAGUCGGCCGCCACUCUUAUUACAUGAGGAUCACCCAUGUUUAAUUCAUGGUUAUAUUUGAGGACCGGGACAUUUGCAU
MS2 coat protein [1]; [3]
  apparent Kd: 61.7 nM
MS2 coat protein [1]; [4]
  apparent Kd: 55.8 nM

## CAAUAUAUAGCGGCCGCCACUUACUCAUGAGGUAACAACAUGAGGAUCACCCAUGUUUGAGGAUCAAGGACCGGGCUAUAUAUUG
MS2 coat protein [1]; [5]
  apparent Kd: 27.1 nM
MS2 coat protein [1]; [6]
  apparent Kd: 19.9 nM

## AAACAUGAGGAUCACCCAUGUUCUCCUGUCCGAGGACCGGUACGGCCGCCACUCGGUUCUCGGGAGGAUGGUCAAAGACUAUCCA
MS2 coat protein [1]; [5]
  apparent Kd: 13.7 nM
MS2 coat protein [1]; [6]
  apparent Kd: 13.6 nM

## CUCCCGUGGUCGGCCGCCACUGGAGGCCUCGCGCGACAUGAGGAUCACCCAUGUUGGCCCGGCUUCAGGACCGGGAUCGCGUGAG
MS2 coat protein [1]; [5]
  apparent Kd: 12.4 nM
MS2 coat protein [1]; [6]
  apparent Kd: 11.4 nM

## CUUGGCUGUGCGGCCGCCACUGGCUCAUCCUGCAUUACAUGAGGAUCACCCAUGUUGCGGCCUCCCAGGACCGGGCAUAGCCUGA
MS2 coat protein [1]; [5]
  apparent Kd: 253 nM
MS2 coat protein [1]; [6]
  apparent Kd: 139 nM

## ACAUGAGGAUCACCCAUGUACAUCACCCGACGAGGACCGGUACGGCCGCCACUCGGGUAUAUAUUUACAUCGGGUGAUUUUACGU
MS2 coat protein [1]; [5]
  apparent Kd: 16.7 nM
MS2 coat protein [1]; [6]
  apparent Kd: 18 nM

## CGAUUUAAGACGGCCGCCACUAUUAAGUAACAAAAUAAACAUGAGGAUCACCCAUGUACAUGGGAUAGGACCGGGUCCAAUAUCG
MS2 coat protein [1]; [5]
  apparent Kd: 57.2 nM
MS2 coat protein [1]; [6]
  apparent Kd: 28.4 nM

## UACAUGAGGAUCACCCAUGUAUAACCGGUACGAGGACCGGUACGGCCGCCACUCGAAACAUGAGGAUCACCCAUGUGCUACUAUU
MS2 coat protein [1]; [5]
  apparent Kd: 34.5 nM
MS2 coat protein [1]; [6]
  apparent Kd: 35.6 nM

## UAUAUAUAUCACGAACUGUGGUGUAUGUCUCGAGGACCGGUACGGCCGCCACUCGCGCGGCCUCACAUGAGGAUCACCCAUGUUG
MS2 coat protein [1]; [3]
  apparent Kd: 44.6 nM
MS2 coat protein [1]; [4]
  apparent Kd: 46 nM

## GGCCAUGGAAACAUGGCGGCGGCAUAUGCGCGAGGACCGGUACGGCCGCCACUCGGGCAACAUGAGGAUCACCCAUGUUCCUCAU
MS2 coat protein [1]; [3]
  apparent Kd: 211 nM
MS2 coat protein [1]; [4]
  apparent Kd: 454 nM

## ACUCGACCAUCAGCCAUUUGUGAAUCACGGCGAGGACCGGUACGGCCGCCACUCGACAUGAGGAUCACCCAUGUAAGACCGGUGU
MS2 coat protein [1]; [3]
  apparent Kd: 25.8 nM
MS2 coat protein [1]; [4]
  apparent Kd: 50.3 nM

## AAUAGUCCUCGACAUGAGGAUCACCCAUGUCGAGGACCGGUACGGCCGCCACUCGACAUGAGGAUCACCCAUGUUGAGUGAUAAA
MS2 coat protein [1]; [3]
  apparent Kd: 8.34 nM
MS2 coat protein [1]; [4]
  apparent Kd: 7.72 nM

## UAUCGUCAGACGGCCGCCACUAGAACAUGAGGAUCACCCAUGUAAGUGGCUGGUUCAUGGGUGUCUAGGACCGGGUCUGACGAAU
MS2 coat protein [1]; [3]
  apparent Kd: 17.2 nM
MS2 coat protein [1]; [4]
  apparent Kd: 37.2 nM

## UUCAGCUAGUCGGCCGCCACUACAUGAGGAUCACCCAUGUAAUCCUAACACUGCUUCGGCAGUGGUAGGACCGGGACUAGCUGAG
MS2 coat protein [1]; [3]
  apparent Kd: 10.6 nM
MS2 coat protein [1]; [4]
  apparent Kd: 17.1 nM

## AAUGCCGGAUCGGCCGCCACUGGUUGGCUCUGUGUACAUGAGGAUCACCCAUGUCCAUCCCAAACCAGGACCGGGAUCUUUGUGU
MS2 coat protein [1]; [5]
  apparent Kd: 13.1 nM
MS2 coat protein [1]; [6]
  apparent Kd: 8.83 nM

## UGGUACUAGGCGGCCGCCACUGGGAGAUACAUGAGGAUCACCCAUGUUUAAUGCCGAGAGGCAACUAGGACCGGGCCUAGUACAU
MS2 coat protein [1]; [5]
  apparent Kd: 117 nM
MS2 coat protein [1]; [6]
  apparent Kd: 26.5 nM

## AGUCAAGAGUAGAAGGGUGGAAAUUCGGUCGACACAGGAUAUACUUCAGGAGCCAGAAGACAAUAACAUGAGGAUCACCCAUGU
MS2 coat protein [2]; [7]
  apparent Kd: 14.1 nM
MS2 coat protein [2]; [8]
  apparent Kd: 9.27 nM

## UAAUAUGGAGGAUAUAAAGUCGAAGACAUGAGGAUCACCCAUGUCCUUGGUUGAAAGAGGUUAGAAGGCCAUAGUA
MS2 coat protein [2]; [9]
  apparent Kd: 9.47 nM
MS2 coat protein [2]; [10]
  apparent Kd: 9.66 nM

## AAGCUGGAGAAUACAUGAGGAUCACCCAUGUGGCUUCAUGCCUAGGAUAUUAGUGUGCAGAACUGUAAGAAGGAGGAUCUUUAA
MS2 coat protein [2]; [9]
  apparent Kd: 10.3 nM
MS2 coat protein [2]; [10]
  apparent Kd: 8.56 nM

## CGUGUACAUGAGGAUCACCCAUGUUAGGAUAUCUUACCAAAGUCGAGGUGACUCCGGGAGAGAAGGAACUGGCA
MS2 coat protein [2]; [9]
  apparent Kd: 78.6 nM
MS2 coat protein [2]; [10]
  apparent Kd: 79.1 nM

## GAUGGAAUAAGAGAUACCAGACACAAUUUAGCAUGUAUAUACAUGAGGAUCACCCAUGUAGUCCCUUGGCAGCUCUGGUUAGUGU
MS2 coat protein [2]; [11]
  apparent Kd: 26.5 nM
MS2 coat protein [2]; [12]
  apparent Kd: 26.7 nM

## AAAAGACAUGAGGAUCACCCAUGUAGAGAUACCAGAUGCAUGGACAUCCCUUGGCAGCUCGUCACUUUCUAUAUUUUCCAGACGC
MS2 coat protein [2]; [13]
  apparent Kd: 46.9 nM
MS2 coat protein [2]; [14]
  apparent Kd: 21.9 nM

## ACCGGACAUGAGGAUCACCCAUGUCUUGCAUAGGUAGGAUAUGAAUCAAGGACUUGAUCAUCAGAAGGACCCAGGC
MS2 coat protein [2]; [7]
  apparent Kd: 8.44 nM
MS2 coat protein [2]; [8]
  apparent Kd: 7.13 nM

## AGGAACGUAGAGAAGGGAUCAAUUCGGUACAUGAGGAUCACCCAUGUGAUGGCCAAACUUCGAAAUCAGGAUAUCUCAUAAUAC
MS2 coat protein [2]; [7]
  apparent Kd: 18.4 nM
MS2 coat protein [2]; [8]
  apparent Kd: 14.2 nM

## UUGAGACAACACCCAACAUGAGGAUCACCCAUGUCACCGAGAGAGGAUAUGCACGAGUAGGUCCAGCAGAAGGCUCUAUGUCAA
MS2 coat protein [2]; [7]
  apparent Kd: 115 nM
MS2 coat protein [2]; [8]
  apparent Kd: 15.9 nM

## UGAACGUCAAGGCAGGAUAUUCUCAAGACAACAUGAGGAUCACCCAUGUUACAACGAUAAAUGAUGAAGAAGGGCCAGGGAUCAUA
MS2 coat protein [2]; [7]
  apparent Kd: 11.8 nM
MS2 coat protein [2]; [8]
  apparent Kd: 6.33 nM

## UAGAAGAACAUGCGGGCUCCGGACGGUGAUACCAGAUCGAAAAGGAUCCCUUGGCAGCACUGCACAUGAGGAUCACCCAUGUGCA
MS2 coat protein [2]; [11]
  apparent Kd: 9.2 nM
MS2 coat protein [2]; [12]
  apparent Kd: 15.8 nM

## GACUACCAGGAAGGAUAUGCCUAUAACUGAAAGACAUGAGGAUCACCCAUGUAUUGGGCGAACCUGCAGAAGGUCCGACUAGAC
MS2 coat protein [2]; [9]
  apparent Kd: 40.6 nM
MS2 coat protein [2]; [10]
  apparent Kd: 41.2 nM

## GGUGACCCUGUUCCACAUGAGGAUCACCCAUGUUACCACUAUUAGGAUAUGCUUACAUGUACACUGCAGAAGGAAUAGGUAAGA
MS2 coat protein [2]; [9]
  apparent Kd: 103 nM
MS2 coat protein [2]; [10]
  apparent Kd: 442 nM

## AAUAGUUCUGGAGGAUAUUGUACAUGAGGAUCACCCAUGUUAUCUACUGCUAUGGUUGACCUGCGCAAGAAGGCCACGUUCCUG
MS2 coat protein [2]; [9]
  apparent Kd: 12.6 nM
MS2 coat protein [2]; [10]
  apparent Kd: 20.5 nM

## GCAUUACAUGAGGAUCACCCAUGUCUAGAUACCAGAUUUGUUUGAAUCCCUUGGCAGCUAGUGGACCACCGUACACGACAUACUA
MS2 coat protein [2]; [13]
  apparent Kd: 45.1 nM
MS2 coat protein [2]; [14]
  apparent Kd: 24.9 nM

## UCUGCGUCAGUCAGGAUAUGUUGCCAAAUUAUGGCACAGAAGGGACAUGAGGAUCACCCAUGUAGCGUCUCCGU
MS2 coat protein [2]; [9]
  apparent Kd: 10.2 nM
MS2 coat protein [2]; [10]
  apparent Kd: 10.4 nM

## AAAUAAAUAGCAGGAUAUGGGAAACAUGAGGAUCACCCAUGUCAUAAAUAGCGAAAAUAACACAUCCAGAAGGGCAAGAAUCAA
MS2 coat protein [2]; [7]
  apparent Kd: 412 nM
MS2 coat protein [2]; [8]
  apparent Kd: 137 nM
